Series [1] has as its system female C57BL/6JRj mice. In words: Female mice given water instead of amino acids. It counts as in vivo. The note with it: sacubitril coadministered with vehicle, GRA or Ex9-39 vs these alone; n = 3. Summed up: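 Female C57BL/6JRj mice were fasted 3 h with free water. They received GRA (100 mg/kg, oral gavage suspension) or its vehicle at –180 min, or Ex9-39 (100 µg i.p.) at –15 min. Sacubitril (0.7 nmol/g BW, oral gavage; DMSO diluted in PBS) or PBS/0.7% DMSO was given at –30 min, then water at 0 min. Retrobulbar blood was taken at 0–180 min for plasma glucagon by 2-site enzyme immunoassay.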

For series [2] the following is noted: used to correct the oral dose; species and source not given; cited from earlier work.
In the next series the test system is male C57BL/6JRj mice. In words: Oral amino acid challenge in male mice treated with sacubitril. It counts as in vivo. As to conditions: AA challenge, n = 6. Summed up:
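Male C57BL/6JRj mice (~22 g) were acclimatized for at least 1 week. At –30 min they received sacubitril (0.7 nmol/g BW; DMSO stock diluted in PBS) or vehicle (PBS, 0.7% DMSO) by oral gavage. Amino acids (34 mg, Vamin solution) were gavaged at 0 min. Tail blood was sampled at 0, 10, 15, 30, 60 and 180 min for glucometer glucose and EDTA plasma. Plasma glucagon was measured by two-site enzyme immunoassay; L-amino acids and urea by kits.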

The target of another series is T1, NEP activity (Mus musculus, UniProt Q61391).
T1 sequence (Q61391 1-750): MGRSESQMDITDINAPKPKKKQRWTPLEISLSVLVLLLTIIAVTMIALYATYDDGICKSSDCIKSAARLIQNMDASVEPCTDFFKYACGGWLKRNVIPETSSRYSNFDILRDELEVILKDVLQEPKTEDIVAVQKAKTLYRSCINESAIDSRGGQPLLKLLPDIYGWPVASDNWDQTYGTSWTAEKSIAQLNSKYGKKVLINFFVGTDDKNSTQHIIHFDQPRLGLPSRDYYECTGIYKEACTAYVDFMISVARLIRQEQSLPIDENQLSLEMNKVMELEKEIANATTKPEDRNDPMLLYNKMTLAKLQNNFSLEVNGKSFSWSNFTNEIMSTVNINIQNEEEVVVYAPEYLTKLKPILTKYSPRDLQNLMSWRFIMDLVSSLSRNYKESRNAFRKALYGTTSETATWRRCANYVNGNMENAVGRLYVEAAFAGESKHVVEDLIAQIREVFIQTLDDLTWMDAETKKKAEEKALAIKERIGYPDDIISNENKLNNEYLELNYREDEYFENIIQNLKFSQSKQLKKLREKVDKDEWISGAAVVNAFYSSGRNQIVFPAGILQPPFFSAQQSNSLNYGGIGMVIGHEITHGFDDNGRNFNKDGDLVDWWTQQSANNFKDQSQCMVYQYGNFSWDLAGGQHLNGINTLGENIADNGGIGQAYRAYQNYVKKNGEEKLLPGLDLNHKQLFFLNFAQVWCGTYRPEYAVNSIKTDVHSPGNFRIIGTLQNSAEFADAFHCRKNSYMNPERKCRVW
Put plainly: Inhibition of NEP activity in mice by oral sacubitril. The series is classed as in vivo. As to conditions: sacubitril 0.7 nmol/g BW, oral gavage; data not shown.

Series [3] deals with GLP-1R^–/– mice and GLP-1R^+/+ mice. It counts as in vivo. The note with it: sacubitril at -30 min, AAs 34 mg oral.
Series [4] concerns female C57BL/6JRj mice. Put plainly: Oral amino acid challenge in female mice treated with sacubitril, GRA or Ex9-39. As to conditions: AAs 34 mg oral. The series is classed as in vivo. Summed up:
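Female C57BL/6JRj mice (n = 7-10) were fasted 3 h. They were pretreated with GRA vehicle or GRA (100 mg/kg oral) at –180 min, or Ex9-39 (100 µg i.p.) at –15 min. Sacubitril (oral gavage) or PBS/0.7% DMSO was given at –30 min. An amino-acid mixture (34 mg, oral gavage) followed at 0 min. Blood glucose was measured from tail bleeds by handheld glucometer at 0, 10, 15, 30, 60 and 180 min.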

Series [5] deals with individuals with obesity and hypertension. In words: 8 weeks treatment, fasting plasma before and after. The series is classed as in vivo, human. As to conditions: amlodipine 10 mg once a day, n = 7, control group. Summed up: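 Multicentre, randomized, double-blinded study in adults with hypertension and obesity. Participants received amlodipine 10 mg once daily (n = 7) or sacubitril/valsartan 194 mg/206 mg once daily (n = 7) for 8 weeks. Plasma was sampled after an overnight fast before and after treatment. Glucagon was measured by validated 2-site enzyme immunoassay and L-amino acids by a commercial kit.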

For a further series, the system named is healthy young men. Put plainly: Single dose of sacubitril/valsartan. The series is classed as in vivo, human. The note with it: valsartan alone 206 mg; n = 3. The method, boiled down:
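Healthy men meeting the crossover-trial inclusion criteria (n = 3) received valsartan 206 mg 30 min before a solid mixed meal (42 g carbohydrate, 25 g fat, 26 g protein), or the meal alone, on separate occasions. Blood was drawn at –60, –15, 0, 30, 45, 90 and 180 min. Plasma glucagon was measured by validated 2-site enzyme immunoassay, and the postprandial response was expressed as incremental AUC.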

The test system of another series is recombinant NEP. Put plainly: ANP degradation by recombinant NEP. It counts as biochemical. As to conditions: MALDI-TOF.

The bioavailability is the share of a dose that reaches the circulation, judged against a reference dose that is usually intravenous. On to `CCOC(=O)[C@H](C)C[C@@H](Cc1ccc(-c2ccccc2)cc1)NC(=O)CCC(=O)O` [sacubitril], for which the “plasma concentrations of glucagon, water instead of AAs” value in the series on female C57BL/6JRj mice [1] was “increased numerically”. Further, the bioavailability in [2] was 60%. In addition, in the series on male C57BL/6JRj mice, the “blood glucose or plasma concentrations of AAs, male mice” value is recorded as “without altering blood glucose or plasma concentrations of AAs”; the “plasma concentrations of glucagon, male mice” value was “increased plasma concentrations of glucagon”; the “plasma concentrations of urea, male mice” value is reported as “did not increase plasma concentrations of urea”. For the same compound, the “inhibition of NEP activity in mice” value against NEP activity is recorded as ~ 60%. Besides, the “plasma AA iAUC in GLP-1^–/– mice” value in [3] (mean ± SD, vehicle 255 ± 118, P = .05) came out at 376 ± 67. Also, the “augmenting effect on AA-stimulated glucagon levels in GLP-1R^+/+ mice” value in [3] (time point 15 minutes, P = .02) was “apparent only in littermate controls”. For the same compound, the “glucagon response to AAs in GLP-1R^–/– mice” value in series [3] (vs vehicle) is “did not, however, increase the glucagon response to AAs”. Moreover, the “blood glucose concentrations in response to an AA challenge in GLP-1R^–/– mice” value in series [3] (vs vehicle, P = .03) is “increased blood glucose concentrations”. Moreover, the “plasma concentrations of glucagon, coadministration with Ex9-39 vs Ex9-39 alone” value in the series with female C57BL/6JRj mice [4] (sacubitril 0.7 nmol/g BW + Ex9-39 100 µg) is “increased plasma concentrations of glucagon more”. The “plasma concentrations of amino acids vs vehicle” value in the series on female C57BL/6JRj mice [4] (sacubitril 0.7 nmol/g BW oral) was “no effect on plasma concentrations of amino acids”. Further, in the series with female C57BL/6JRj mice [4] (sacubitril 0.7 nmol/g BW oral, vs vehicle), the “blood glucose concentrations in response to an AA challenge” value is reported as “no significant increase”.

`CCOC(=O)C1=C(COCCN)NC(C)=C(C(=O)OC)C1c1ccccc1Cl` (centres unmarked) [amlodipine]: the “plasma concentrations of glucose, glucagon, or AAs, after vs before” value in [5] is given as “no significant changes”.

Take `CCCCC(=O)N(Cc1ccc(-c2ccccc2-c2nnn[nH]2)cc1)[C@H](C(=O)O)C(C)C` [valsartan]: the “effect on postprandial plasma concentrations of glucagon vs control” value in the series on healthy young men was “no effect”.

In the case of `C[C@H](C[C@@H](Cc1ccc(-c2ccccc2)cc1)NC(=O)CCC(=O)O)C(=O)O` [sacubitrilat], the “effect on NEP-induced ANP cleavage” value in the series on recombinant NEP (sacubitrilat added) was “prevented by the addition of sacubitrilat”.

For the compound atrial natriuretic peptide [ANP], the “degradation of ANP by NEP” value in the series with recombinant NEP (positive control, recombinant NEP, Supplementary Fig. 2A and 2B) was “NEP cleavage resulted in the formation of a known substrate (m/z 2585)”.

Source of the values: paper PMC8317634 (Journal of the Endocrine Society, 2021).
